Experiments:
L02 = assay: Cytotoxicity against human HL-7702 cells assessed as cell growth inhibition after 48 hrs by MTT assay; format: cell-based; conditions: L02, 48 h
How it was run: (§1)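 Adherent cells seeded at 5000/well, left 16−24 h, then exposed 48 h at 37 °C, 5% CO2 in RPMI with 10% FBS. Medium refreshed, MTT added for 4 h at 37 °C, medium removed, formazan dissolved in DMSO, OD570 read. IC50 taken as concentration inhibiting growth by 50%; triplicate.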

ECa-109 cell line = assay: Cytotoxicity against human ECA109 cells assessed as cell growth inhibition after 48 hrs by MTT assay; format: functional, cell-based; conditions: ECa-109, 48 h; how it was run: as §1
K562 = assay: Cytotoxicity against human K562 cells assessed as cell growth inhibition after 48 hrs by MTT assay; format: functional, cell-based; conditions: K562, 48 h
How it was run: (§2)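 Suspension cells seeded at 5000/well (HL-60 in IMDM, K562 in RPMI, both with 10% FBS) and treated. MTT then added for 4 h at 37 °C; plates centrifuged at 3000 rpm for 30 min, medium removed, DMSO added, OD570 read. IC50 taken as concentration giving 50% growth inhibition; triplicate.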

HepG2 = assay: Cytotoxicity against human HepG2 cells assessed as cell growth inhibition after 48 hrs by MTT assay; format: functional, cell-based; conditions: HepG2, 48 h; how it was run: as §1
HL-60 = assay: Cytotoxicity against human HL60 cells assessed as cell growth inhibition after 48 hrs by MTT assay; format: functional, cell-based; conditions: HL-60, 48 h; how it was run: as §2
A549 = assay: Cytotoxicity against human A549 cells assessed as cell growth inhibition after 48 hrs by MTT assay; format: functional, cell-based; conditions: A549, 48 h; how it was run: as §1

SMILES | IC50 (L02) | IC50 (ECa-109 cell line) | IC50 (K562) | IC50 (HepG2) | IC50 (HL-60) | IC50 (A549)
C=C(C)[C@@H]1CC[C@]2(C(=O)OC)CC[C@]3(C)[C@H](CC[C@@H]4[C@@]5(C)CC[C@H](OC(=O)CCCC[P+](c6ccccc6)(c6ccccc6)c6ccccc6)C(C)(C)[C@@H]5CC[C@]43C)[C@@H]12 | 6.3 µM | 4.75 µM | 3.58 µM | 4.35 µM | 3.11 µM | 4.99 µM
C=C(C)[C@@H]1CC[C@]2(C(=O)O)CC[C@]3(C)[C@H](CC[C@@H]4[C@@]5(C)CC[C@H](O)C(C)(C)[C@@H]5CC[C@]43C)[C@@H]12 [BETULINIC ACID] | 35.1 µM | 28.1 µM | 22 µM | 25.3 µM | 18.5 µM | 17.1 µM
C=C(C)[C@@H]1CC[C@]2(COC(=O)CCCC[P+](c3ccccc3)(c3ccccc3)c3ccccc3)CC[C@]3(C)[C@H](CC[C@@H]4[C@@]5(C)CC[C@H](OC(C)=O)C(C)(C)[C@@H]5CC[C@]43C)[C@@H]12 | 7.18 µM | 1.41 µM | 0.62 µM | 2.42 µM | 0.58 µM | 0.83 µM
C=C(C)[C@@H]1CC[C@]2(CO)CC[C@]3(C)[C@H](CC[C@@H]4[C@@]5(C)CC[C@H](O)C(C)(C)[C@@H]5CC[C@]43C)[C@@H]12 [BETULIN] | 26.8 µM | 26.6 µM | 12.9 µM | 10.7 µM | 30.9 µM | 18.2 µM

From ChEMBL document CHEMBL4011654, “Mitochondria-Targeted Lupane Triterpenoid Derivatives and Their Selective Apoptosis-Inducing Anticancer Mechanisms” (J Med Chem, 2017)
